PubChem BioAssay
Calls of active or inactive are those of the source.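 The calls were made as follows, unless noted: active = compounds giving at least 50% inhibition in the cell-based MKP-3 phosphatase rescue imaging test; inactive = the rest.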

Experiments:
[1] = inhibitors of TNFa-induced NFkB p65 translocation, primary screen, imaging, HUVEC, MLSMR starter and 10KST1 sets (AID 438;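 active = inhibition above 20% together with a positive visual image hit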;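 also: compound added about 3h40 before a 20 min TNFalpha stimulation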;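 as to inhibition: signal is the nuclear over cytoplasmic p65 intensity ratio per well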); details: HUVEC TNFa-induced p65 nuclear translocation; cell count: measured here: nuclei count (cytotoxicity indicator), at 2.08 µM; inhibition: at 2 µM, stronger effect = higher value, 0% TNFa-plus-vehicle, 100% no-TNFa wells
[2] = inhibitors of E-selectin induction by TNFa, primary screen, imaging, HUVEC, immunofluorescence, MLSMR starter and 10KST1 sets (AID 487;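 active = visually confirmed hit in the image check and inhibition above 20%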;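 as to inhibition: signal is fraction of cell area covered by stained E-selectin grains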;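 as to nuclei count: 100% = median nuclei count of all wells on the same plate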); details: HUVEC TNFalpha-induced E-selectin immunofluorescence imaging, at 2 µM; inhibition: stronger effect = higher value; nuclei count: measured here: cell number, toxicity
[3] = DUSP6 inhibitors restoring Erk phosphorylation by chemical complementation, primary imaging in DUSP6-transfected HeLa (AID 609); details: HeLa MKP-3 transfected, phospho-Erk imaging KS statistic, at 10 µM, cells stimulated with TPA for 15 min;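 as to inhibition: phospho-Erk level distribution per well compared with pooled transfected vehicle control wells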
[4] = target: Dual specificity protein phosphatase 6 (Homo sapiens) (UniProt Q16828); assay: as above; details: HeLa MKP-3 transfected, phospho-Erk imaging KS statistic; at 10 µM; stronger effect = higher value; cells stimulated with TPA for 15 min
[5] = target: Voltage-gated potassium channel subunit beta-2 (Rattus norvegicus) (UniProt P62483); assay: KvBeta enzyme negative modulators, primary screen, biochemical, NADPH fluorescence (AID 622;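 active = fluorescence slope higher than the sample average by over 3 SD, cut at about -0.22 in these data, passing the limit was not always enough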;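 also: slope of raw intensity against log time taken from 70 to 1610 s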); details: recombinant KvBeta, 4-cyanobenzaldehyde reduction, at 10 µM, stronger effect = higher value
[6] = target: Voltage-gated potassium channel subunit beta-2 (Rattus norvegicus) (UniProt P62483); assay: KvBeta positive modulators, primary screen, biochemical, NADPH fluorescence (AID 623;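 active = NADPH fluorescence slope more negative than the mean of all samples by about 3 SD, 99.7% confidence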;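 also: fluorescence intensity change per second fitted from 20 to 320 s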); details: Recombinant KvBeta, NADPH fluorescence decrease slope, 10 min; at 10 µM; stronger effect = lower value
[7] = target: Alpha-2C adrenergic receptor (Homo sapiens) (UniProt P18825); assay: modulators of alpha2C/GIRK thallium flux, primary screen, cell-based, HEK293 alpha2C/GIRK1/2 (AID 624;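 active = fluorescence slope after compound addition differing from the mean of all screened samples at 99.7% confidence, in either direction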;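 also: slope of fluorescence ratio to pre-addition baseline per second over 15 to 24 s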); details: thallium flux BTC fluorescence, at 10 µM, actives lie on both sides
[8] = inhibitors of larval lipid processing in zebrafish, primary screen, whole organism, PED6 fluorescence, gall bladder and intestine (AID 686;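 active = a full or partial loss of lipid-probe fluorescence in the fish gall bladder, intestine or both, judged by eye; inactive = no fluorescence loss, or compound toxic to the fish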;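 also: larvae 5 to 7 days old with five fish per well; signal comes from phospholipase A2 cleavage of quenched PED6 carried via bile; overnight exposure to compound and PED6 before scoring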); details: Zebrafish larvae PED6 lipid processing, fluorescence scoring; screened at 20 µM (by protocol)
Method in brief: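 System: live zebrafish larvae aged 5-7 days, whole organism; measure: graded gall bladder and intestinal fluorescence inhibition per well; incubation: overnight exposure; reagent: ingested quenched lipid PED6 at 100 nM; signal: By-eye fluorescence microscopy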

[9] = inhibitors of Chlamydomonas gravitaxis, primary screen, whole organism, Chlamydomonas reinhardtii, WT vs cilia-less mutant, absorbance, 96-well (AID 463189;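 active = inhibition at or above 50% relative to wild type and mutant plate controls; inactive = inhibition below 50%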;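 also: 0% = wild type cc124 cells in DMSO and 100% = ciliumless bld1 mutant cells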); details: OD600 absorbance, 2 days, at 10 µM, stronger effect = higher value
[10] = measured here: cell density z-score
[11] = measured here: nuclear c-Myc green intensity z-score
[12] = measured here: nuclear pErk red intensity z-score, stronger effect = higher value

Voltage-gated potassium channel subunit beta-2 (Rattus norvegicus), sequence (P62483 whole entry, looked up): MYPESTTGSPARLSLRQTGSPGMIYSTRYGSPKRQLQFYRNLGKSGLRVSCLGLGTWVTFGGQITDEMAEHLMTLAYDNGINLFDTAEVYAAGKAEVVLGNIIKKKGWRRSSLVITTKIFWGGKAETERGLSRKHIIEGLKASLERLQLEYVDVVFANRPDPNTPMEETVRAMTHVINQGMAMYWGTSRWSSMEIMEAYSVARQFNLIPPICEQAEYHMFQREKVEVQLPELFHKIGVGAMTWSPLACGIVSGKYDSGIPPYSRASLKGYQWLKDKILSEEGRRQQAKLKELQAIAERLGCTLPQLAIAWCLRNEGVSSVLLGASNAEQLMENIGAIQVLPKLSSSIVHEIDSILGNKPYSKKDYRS
Dual specificity protein phosphatase 6 (Homo sapiens), sequence (Q16828 whole entry, looked up): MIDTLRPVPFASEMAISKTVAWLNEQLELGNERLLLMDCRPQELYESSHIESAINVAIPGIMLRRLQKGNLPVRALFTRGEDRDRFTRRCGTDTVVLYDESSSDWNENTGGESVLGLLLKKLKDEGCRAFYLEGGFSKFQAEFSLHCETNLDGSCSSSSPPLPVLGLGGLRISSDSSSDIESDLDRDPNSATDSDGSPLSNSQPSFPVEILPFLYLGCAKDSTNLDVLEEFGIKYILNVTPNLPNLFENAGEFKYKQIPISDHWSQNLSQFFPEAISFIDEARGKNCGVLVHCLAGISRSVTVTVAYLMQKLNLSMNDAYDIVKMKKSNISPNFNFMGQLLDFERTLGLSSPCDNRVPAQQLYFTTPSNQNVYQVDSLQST
Alpha-2C adrenergic receptor (Homo sapiens), sequence (P18825 whole entry, looked up): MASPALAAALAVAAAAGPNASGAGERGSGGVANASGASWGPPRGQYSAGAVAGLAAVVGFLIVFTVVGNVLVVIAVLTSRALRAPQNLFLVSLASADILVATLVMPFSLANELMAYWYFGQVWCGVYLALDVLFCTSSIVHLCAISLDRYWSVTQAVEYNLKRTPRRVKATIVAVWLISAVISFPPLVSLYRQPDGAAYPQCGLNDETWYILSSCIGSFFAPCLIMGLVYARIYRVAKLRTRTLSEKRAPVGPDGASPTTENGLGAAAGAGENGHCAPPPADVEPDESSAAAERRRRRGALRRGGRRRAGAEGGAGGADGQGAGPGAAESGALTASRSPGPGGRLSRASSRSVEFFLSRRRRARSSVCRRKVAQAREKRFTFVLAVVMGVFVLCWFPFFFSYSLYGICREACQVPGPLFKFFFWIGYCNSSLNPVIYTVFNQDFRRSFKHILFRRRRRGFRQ

Structure (SMILES) | cell count [1] | inhibition [1] | inhibition [2] | nuclei count [2] [%] | z-score [3, 10] | z-score [3, 11] | z-score [3, 12] | inhibition [4] | fluorescence slope [5] | NADPH fluorescence slope [6] | slope [7] | outcome [8] | inhibition [9]
COc1ccc(/C=C/C2=NC(=C\N(C)C)/C(=O)O2)cc1 | 558 | 0.1% (inactive) | -26.3% (inactive) | 155 | -0.557 | 0.899 | -1.61 | 5.26% (inactive) | -0.303 (inactive) | 4.9e-06 (inactive) | 0.00517 (inactive) | inactive | -3.9% (inactive)
N#CCCSc1nc(N2CCOCC2)c2c(c1C#N)CCCC2 | 572 | -15.5% (inactive) | -43.5% (inactive) | 168 | -1.47 | -0.393 | -0.37 | 5.65% (inactive) | -0.357 (inactive) | 1.4e-05 (inactive) | 0.00506 (inactive) | inactive | -11.5% (inactive)
COc1ccc(C2=Nn3c(nnc3-c3cccnc3)SC2)cc1OC | 614 | -5.8% (inactive) | -109% (inactive) | 152 | -0.53 | 0.48 | 0.0126 | -7.86% (inactive) | -0.398 (inactive) | -0.000172 (inactive) | 0.00709 (inactive) | inactive | 2.3% (inactive)
CC(=O)c1c(N)nc2n(c1=O)CCCCC2 | 354 | -4.7% (inactive) | -5.5% (inactive) | 162 | 0.366 | 0.179 | 0.934 | 9.42% (inactive) | -0.392 (inactive) | -0.000138 (inactive) | 0.0044 (inactive) | inactive | 24.2% (inactive)
COc1cc(OC)cc(C(=O)N2CCC(N3CCN(c4ccccc4)CC3)CC2)c1 | 382 | -13.9% (inactive) | -114% (inactive) | 122 | 1.61 | -0.715 | -0.404 | 12.7% (inactive) | -0.342 (inactive) | 5.8e-05 (inactive) | 0.00556 (inactive) | inactive | -4.18% (inactive)
COc1cccc(C2/C(=C(\O)c3ccc4c(c3)OCCO4)C(=O)C(=O)N2CCN(C)C)c1 (stereo not drawn) | 509 | -0.6% (inactive) | -108% (inactive) | 138 | 1 | -0.131 | -0.387 | 17.5% (inactive) | -0.546 (inactive) | -3.2e-05 (inactive) | 0.00546 (inactive) | inactive | -11.2% (inactive)
CCCC(=O)Nn1cnc2c(c1=O)C1(CCCC1)Cc1ccccc1-2 | 558 | -2.6% (inactive) | -157% (inactive) | 108 | -0.794 | -0.594 | -0.952 | 11.9% (inactive) | -0.327 (inactive) | 2.7e-05 (inactive) | 0.00422 (inactive) | inactive | -19.9% (inactive)
COc1ccc(-c2nn3c(-c4ccccn4)nnc3s2)cc1OC | 638 | -8.9% (inactive) | 36.9% (inactive) | 169 | 0.845 | -0.297 | -0.421 | -2.47% (inactive) | -0.407 (inactive) | -0.000141 (inactive) | 0.00665 (inactive) | inactive | 22% (inactive)
COc1ccc(C(C)=O)cc1CSCCC(=O)O | 513 | -1.6% (inactive) | -82.1% (inactive) | 175 | 1.45 | -1.72 | -4.2 | -5.26% (inactive) | -0.349 (inactive) | 1.8e-05 (inactive) | 0.00434 (inactive) | inactive | 0.764% (inactive)
CCOC(=O)c1ccc(N=CC2=C(O)CC(c3ccco3)CC2=O)cc1 (stereo not drawn) | 411 | -17.7% (inactive) | -249% (inactive) | 188 | 1.91 | -1.05 | 0.242 | 16% (inactive) | -0.351 (inactive) | -1.6e-05 (inactive) | 0.00521 (inactive) | inactive | 1.78% (inactive)
Cc1cc(OCCN2CCOCC2)nc2ccccc12 | 358 | -29.5% (inactive) | -231% (inactive) | 135 | 0.234 | -1.97 | -1.2 | -10.5% (inactive) | -0.431 (inactive) | -9.4e-05 (inactive) | 0.00613 (inactive) | inactive | 22.7% (inactive)
Fc1ccccc1/C=N/n1cnnc1 | 540 | -6.3% (inactive) | -60.4% (inactive) | 172 | 0.728 | -0.356 | 0.425 | 4.25% (inactive) | -0.297 (inactive) | -6.2e-06 (inactive) | 0.00552 (inactive) | inactive | 5.22% (inactive)
CC(C)CC(NC(=O)OC(C)(C)C)C(=O)NCc1ccccc1 (stereo not drawn) | 626 | -12.9% (inactive) | -28.9% (inactive) | 156 | 1.56 | -1.58 | 0.0751 | 5.57% (inactive) | -0.475 (inactive) | -0.000315 (inactive) | 0.00412 (inactive) | inactive | 1.86% (inactive)
CCc1nc(SCc2cccnc2)c(C#N)cc1C | 594 | -3.5% (inactive) | -81.5% (inactive) | 176 | 0.241 | -0.223 | -1.08 | 2.46% (inactive) | -0.341 (inactive) | 8.2e-06 (inactive) | 0.00538 (inactive) | inactive | 50.3% (active)
COc1ccccc1N1C(=O)C2ON(c3ccccc3)C(c3ccc(N(C)C)cc3)C2C1=O (stereo not drawn) | 575 | -8.3% (inactive) | -66.7% (inactive) | 170 | -2.24 | 0.301 | 1.93 | -15% (inactive) | -0.503 (inactive) | -3e-05 (inactive) | 0.00352 (inactive) | inactive | 9.55% (inactive)
COc1ccc(C(=O)C(CN2CCCC2)c2ccccc2)cc1 (stereo not drawn) | 653 | -4.3% (inactive) | 0.2% (inactive) | 178 | -0.885 | 0.507 | 1.21 | 1.75% (inactive) | -0.521 (inactive) | -8.7e-05 (inactive) | 0.00506 (inactive) | inactive | 5.7% (inactive)
COc1ccc(/C(O)=C2\C(=O)C(=O)N(c3cc(C)on3)C2c2cccc(OC)c2OC)cc1C (stereo not drawn) | 531 | -1.2% (inactive) | -148% (inactive) | 129 | -0.589 | 1.28 | 0.634 | 1.75% (inactive) | -0.5 (inactive) | -2.6e-05 (inactive) | 0.00468 (inactive) | inactive | -15.3% (inactive)
COc1cccc(-c2nc(N3CCCCC3)c3ccccc3n2)c1O | 528 | 1.2% (inactive) | -31.1% (inactive) | 142 | 1.81 | 0.268 | -0.772 | 1.6e-07% (inactive) | -0.405 (inactive) | -3.2e-05 (inactive) | 0.0042 (inactive) | inactive | 15% (inactive)
COCCCNc1nc2c(c(=O)n(C)c(=O)n2C)n1Cc1cccc(OC)c1 | 434 | -9.7% (inactive) | -93.1% (inactive) | 190 | 2.25 | -1.46 | -1.41 | 4.37% (inactive) | -0.325 (inactive) | 1.1e-05 (inactive) | 0.00428 (inactive) | inactive | -3.39% (inactive)
CC1(C)Cc2nc(NCCCO)c(C#N)cc2CO1 | 503 | -6% (inactive) | 29.1% (inactive) | 94.8 | -0.759 | 0.0263 | -0.295 | -11.9% (inactive) | -0.421 (inactive) | -0.000243 (inactive) | 0.00519 (inactive) | inactive | 5% (inactive)
CCn1cc(C(=O)NCC2CCCO2)c(=O)c2cc(F)c(N3CCN(C)CC3)cc21 (stereo not drawn) | 570 | -6.7% (inactive) | -14.6% (inactive) | 188 | -0.305 | -1.21 | 2 | 1.75% (inactive) | -0.388 (inactive) | -2.9e-05 (inactive) | 0.00486 (inactive) | inactive | 4.63% (inactive)
CC(C)Oc1ccc(/C(O)=C2/C(=O)C(=O)N(CCN(C)C)C2c2ccco2)cc1 (stereo not drawn) | 481 | -1% (inactive) | -6.9% (inactive) | 112 | -0.569 | -0.19 | -0.239 | -1.12% (inactive) | -0.324 (inactive) | 1.4e-05 (inactive) | 0.00581 (inactive) | inactive | 6.02% (inactive)
CCOC(=O)CNS(=O)(=O)c1cc(-c2nn(C)c(=O)c3ccccc23)ccc1C | 560 | -1.9% (inactive) | 45.7% (inactive) | 144 | 1.99 | -1.09 | -0.809 | 8.76% (inactive) | -0.385 (inactive) | -1.9e-05 (inactive) | 0.00449 (inactive) | inactive | -1.44% (inactive)
O=C(CNC1C(=O)Nc2ccccc21)Sc1ccccc1 (stereo not drawn) | 636 | -12.1% (inactive) | -63.1% (inactive) | 118 | 1.09 | -0.106 | -0.738 | 14.4% (inactive) | -0.383 (inactive) | -1.8e-06 (inactive) | 0.00502 (inactive) | inactive | -11.8% (inactive)
O=C1CCC(=O)N1CN(C(=O)c1ccco1)c1ccc(Cl)c(Cl)c1 | 481 | 1.1% (inactive) | -72.5% (inactive) | 125 | -1.21 | 0.938 | 0.134 | -3.5% (inactive) | -0.562 (inactive) | -2.3e-05 (inactive) | 0.00659 (inactive) | inactive | -12.3% (inactive)
Fc1ccc(OCCOCCNCC2CCCO2)cc1 (stereo not drawn) | 369 | 0.4% (inactive) | -35.4% (inactive) | 84.5 | 0.189 | 0.788 | 0.463 | 15.1% (inactive) | -0.557 (inactive) | -4.4e-05 (inactive) | 0.00452 (inactive) | inactive | 43.6% (inactive)
